Measured values as given in ChEMBL document CHEMBL4699461, “Enhanced Production and Anticancer Properties of Photoactivated Perylenequinones” (J Nat Prod, 2020).

What was measured:
SK-MEL-28 [1] = test: Phototherapeutic index, ratio of EC50 for cytotoxicity against human SK-MEL-28 cells in dark condition to EC50 for phototoxicity against human SK-MEL-28 cells preincubated for 16 hrs followed by irradiated with 100 J/cm2 625 nanometer red light for 60 mins
Summary of the method: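 PI for red light, calculated as dark EC₅₀ divided by red-light EC₅₀ in SK-MEL-28 cells. Viability was read 48 h later by alamarBlue fluorescence.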

SK-MEL-28 [2] = test: Phototoxicity against human SK-MEL-28 cells assessed as reduction in cell viability preincubated for 16 hrs followed by irradiated with 100 J/cm2 625 nanometer red light for 60 mins and measured after 48 hrs by alamar blue assay; type: functional, cell-based; conditions: SK-MEL-28, light or radiation study
Summary of the method: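 Cells (SK-MEL-28, ~550,000–600,000 cells/mL) were dosed with compound at 1 nM–300 μM in DPBS dilutions, with a 16 h drug-to-light interval at 37 °C. They were irradiated with a 625 nm LED array at 27.8 mW/cm² to 100 J/cm². After 48 h of incubation, alamarBlue was added for 15–16 h and fluorescence was read (ex 530, em 620 nm) to give EC₅₀.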

SK-MEL-28 [3] = test: Phototoxicity against human SK-MEL-28 cells assessed as reduction in cell viability preincubated for 16 hrs followed by irradiated with 100 J/cm2 400 to 700 nanometer visible light for 48 mins and measured after 48 hrs by alamar blue assay; conditions: SK-MEL-28, light or radiation study
SK-MEL-28 [4] = test: Phototherapeutic index, ratio of EC50 for cytotoxicity against human SK-MEL-28 cells in dark condition to EC50 for phototoxicity against human SK-MEL-28 cells preincubated for 16 hrs followed by irradiated with 100 J/cm2 400 to 700 nanometer visible light for 48 mins
SK-MEL-28 [5] = test: Cytotoxicity against human SK-MEL-28 cells assessed as reduction in cell viability preincubated for 16 hrs in dark condition subsequently incubated for 48 hrs by alamar blue assay; type: cell-based
Summary of the method: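 SK-MEL-28 human melanoma cells, ~550,000–600,000 cells/mL, settled 3 h at 37 °C, 5% CO₂. Compounds were serially diluted in DPBS and tested over 1 nM to 300 μM. Plates were kept dark in the incubator for 16 h, then 48 h more. alamarBlue was then added for 15–16 h, and viability was read by fluorescence (ex 530, em 620 nm) to give EC₅₀.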

**Q.** Which “Ratio EC50” value (SK-MEL-28 [1]) does the source give for `COC1=C2c3c4c5c(c(O)cc(OC)c5c5c(OC)cc(O)c(c35)C1=O)C(=O)[C@H](OC)[C@]41C[C@@](C)(O)[C@H]2[C@]1(C)O` here?
**A.** The value was 219.

**Q.** And the EC50 (SK-MEL-28 [2])?
**A.** Its EC50 is 603 nM.

**Q.** What about the EC50 (SK-MEL-28 [3]) of the same compound?
**A.** The EC50 was 172 nM.

**Q.** What about the “Ratio EC50” value (SK-MEL-28 [4]) of the same compound?
**A.** The value was 767.

**Q.** What about the EC50 (SK-MEL-28 [5]) of the same compound?
**A.** The EC50 was 132 µM.

**Q.** How did the “Ratio EC50” value (SK-MEL-28 [1]) turn out when `COC1=C2c3c4c5c(c(O)cc(OC)c5c5c(OC)cc(O)c(c35)C1=O)C(=O)[C@H](OC)[C@]41C[C@](C)(O)[C@H]2[C@]1(C)O` was run?
**A.** The value was greater than 234.

**Q.** What about the EC50 (SK-MEL-28 [2]) of the same compound?
**A.** Its EC50 is 1280 nM.

**Q.** And the EC50 (SK-MEL-28 [3])?
**A.** The EC50 was 135 nM.

**Q.** And the “Ratio EC50” value (SK-MEL-28 [4])?
**A.** Its value is greater than 2222.

**Q.** And the EC50 (SK-MEL-28 [5])?
**A.** The EC50 was greater than 300 µM.

**Q.** Which “Ratio EC50” value (SK-MEL-28 [1]) does the source give for `COC1=C2c3c4c5c(c(O)cc(OC)c5c5c(OC)cc(O)c(c35)C1=O)C(=O)C[C@]41C[C@](C)(O)[C@H]2[C@]1(C)O` here?
**A.** Its value is 39.

**Q.** What about the EC50 (SK-MEL-28 [2]) of the same compound?
**A.** The EC50 was 2550 nM.

**Q.** What about the EC50 (SK-MEL-28 [3]) of the same compound?
**A.** Its EC50 is 176 nM.

**Q.** What about the “Ratio EC50” value (SK-MEL-28 [4]) of the same compound?
**A.** The value was 561.

**Q.** And the EC50 (SK-MEL-28 [5])?
**A.** Its EC50 is 98.7 µM.

**Q.** Which “Ratio EC50” value (SK-MEL-28 [1]) does the source give for `COC1=C(C(C)=O)C2=C(C)Cc3c(OC)c(=O)c(O)c4cc(OC)c5c(OC)cc(O)c6c(c2c3c4c56)C1=O` here?
**A.** Its value is 2783.

**Q.** And the EC50 (SK-MEL-28 [2])?
**A.** Its EC50 is 15.7 nM.

**Q.** What about the EC50 (SK-MEL-28 [3]) of the same compound?
**A.** The EC50 was 14.7 nM.

**Q.** And the “Ratio EC50” value (SK-MEL-28 [4])?
**A.** The value was 2973.

**Q.** What about the EC50 (SK-MEL-28 [5]) of the same compound?
**A.** Its EC50 is 43.7 µM.

**Q.** Which “Ratio EC50” value (SK-MEL-28 [1]) does the source give for `COc1c(O)c2c(=O)cc(OC)c3c4c(OC)cc(=O)c5c(O)c(OC)c6c(c(c1C[C@@](C)(O)[C@@H]6C(C)=O)c23)c54` here?
**A.** Its value is 2569.

**Q.** What about the EC50 (SK-MEL-28 [2]) of the same compound?
**A.** The EC50 was 15.3 nM.

**Q.** What about the EC50 (SK-MEL-28 [3]) of the same compound?
**A.** Its EC50 is 10.3 nM.

**Q.** And the “Ratio EC50” value (SK-MEL-28 [4])?
**A.** The value was 3816.

**Q.** And the EC50 (SK-MEL-28 [5])?
**A.** Its EC50 is 39.3 µM.

**Q.** With `COc1c(O)c2c(=O)cc(OC)c3c4c(OC)cc(O)c5c(=O)c(OC)c6c(c(c1[C@H](C(C)=O)[C@](C)(O)C6)c23)c54` as the compound, how does the “Ratio EC50” value (SK-MEL-28 [1]) read?
**A.** Its value is 2196.

**Q.** And the EC50 (SK-MEL-28 [2])?
**A.** The EC50 was 59.2 nM.

**Q.** What about the EC50 (SK-MEL-28 [3]) of the same compound?
**A.** The EC50 was 53.5 nM.

**Q.** What about the “Ratio EC50” value (SK-MEL-28 [4]) of the same compound?
**A.** The value was 2430.

**Q.** And the EC50 (SK-MEL-28 [5])?
**A.** Its EC50 is 130 µM.
